Measured values from ChEMBL document CHEMBL1212776, “Novel ambler class A carbapenem-hydrolyzing beta-lactamase from a Pseudomonas fluorescens isolate from the Seine River, Paris, France” (Antimicrob Agents Chemother, 2010).
Values after ≈ are worked out from the molar mass of the structure shown.

Columns and labels:
[1] = system: Pseudomonas fluorescens; test: Activity at Pseudomonas fluorescens PF-1 beta-lactamase BIC-1 expressed in Escherichia coli DH10B carrying pSau1
[2] = system: Pseudomonas fluorescens; test: Antimicrobial activity against Pseudomonas fluorescens isolate PF-1 expressing beta-lactamase BIC-1 by Etest; type: functional
Outline: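 MIC for isolate PF-1 by Etest, interpreted per CLSI recommendations. Cultures grown in Trypticase soy broth, 37°C, 18 h.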

[3] = system: Escherichia coli; test: Antimicrobial activity against Escherichia coli DH10B harbouring recombinant plasmid pSau1 expressing beta-lactamase BIC-1 from Pseudomonas fluorescens PF-1 by Etest; type: functional
[4] = Inhibition of Pseudomonas fluorescens PF-1 beta-lactamase BIC-1 expressed in Escherichia coli DH10B carrying pSau1
Outline: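 BIC-1 purified from E. coli DH10B(pSau1) lysate by S-Sepharose flowthrough, then Q-Sepharose with a 0–500 mM NaCl gradient. Enzyme preincubated with varied inhibitor (clavulanate, tazobactam or sulbactam) for 3 min at 30°C. Then 100 μM benzylpenicillin added. IC50 is the inhibitor concentration halving the hydrolysis rate.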

[5] = biological target: Carbapenem-hydrolyzing beta-lactamase KPC (Klebsiella pneumoniae, UniProt Q9F663); test: Inhibition of carbapenem-resistant Klebsiella pneumoniae carbepenem-hydrolyzing beta-lactamase KPC-1
[6] = system: Escherichia coli; test: Antimicrobial activity against Escherichia coli DH10B by Etest; type: functional
Outline: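 MIC by Etest, interpreted per CLSI recommendations. Reference strain E. coli DH10B without recombinant plasmid; cultures grown in Trypticase soy broth at 37°C for 18 h.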

[7] = system: Pseudomonas fluorescens; test: Antimicrobial activity against Pseudomonas fluorescens isolate PF-1 expressing beta-lactamase BIC-1 by Etest in presence of 4 ug/ml of clavulanic acid; type: functional
Outline: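 MIC for isolate PF-1 by Etest, with clavulanic acid held at a fixed 4 μg/ml and the β-lactam varied. Interpreted per CLSI recommendations.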

[8] = system: Escherichia coli; test: Antimicrobial activity against Escherichia coli DH10B harbouring recombinant plasmid pSau1 expressing beta-lactamase BIC-1 from Pseudomonas fluorescens PF-1 by Etest in presence of 4 ug/ml of clavulanic acid; type: functional
[9] = system: Escherichia coli; test: Antimicrobial activity against Escherichia coli DH10B by Etest in presence of 4 ug/ml of clavulanic acid; type: functional
Outline: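 Etest MIC with clavulanic acid held at a fixed 4 μg/ml alongside the β-lactam, read per CLSI recommendations. Strain E. coli DH10B; cultures grown in TS broth at 37°C for 18 h.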

[10] = substrate: CC(=O)OCC1=C(C(=O)O)N2C(=O)[C@@H](NC(=O)Cc3cccs3)[C@H]2SC1; test: (§1) Ratio of Kcat to Km of Pseudomonas fluorescens PF-1 beta-lactamase BIC-1 expressed in Escherichia coli DH10B using nitrocefin hydrolysis
Outline: (§2)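 Cells from overnight 37°C TS broth culture with amoxicillin and kanamycin were sonicated. Enzyme purified by S-Sepharose (malonate pH 6.1), then Q-Sepharose (bis-Tris pH 7.2, 0–500 mM NaCl gradient), and dialyzed into 50 mM sodium phosphate pH 7. kcat and Km measured on the purified enzyme. Values are means of three independent experiments; SD within 10%.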

[11] = substrate: CC1(C)S[C@@H]2[C@H](NC(=O)Cc3ccccc3)C(=O)N2[C@H]1C(=O)O; test: as §1; outline: as §2
[12] = substrate: CC1(C)S[C@@H]2[C@H](NC(=O)[C@H](C(=O)O)c3ccsc3)C(=O)N2[C@H]1C(=O)O; test: as §1; outline: as §2
[13] = substrate: CC1(C)S[C@@H]2[C@H](NC(=O)[C@H](N)c3ccccc3)C(=O)N2[C@H]1C(=O)O; test: as §1; outline: as §2
[14] = substrate: CCN1CCN(C(=O)N[C@@H](C(=O)N[C@@H]2C(=O)N3[C@@H]2SC(C)(C)[C@@H]3C(=O)O)c2ccccc2)C(=O)C1=O; test: as §1; outline: as §2
[15] = substrate: CO/N=C(\C(=O)N[C@@H]1C(=O)N2C(C(=O)O)=C(COC(C)=O)CS[C@H]12)c1csc(N)n1; test: as §1; outline: as §2
[16] = substrate: CO/N=C(\C(=O)N[C@@H]1C(=O)N2C(C(=O)O)=C(COC(N)=O)CS[C@H]12)c1ccco1; test: as §1; outline: as §2
[17] = substrate: CO[C@@]1(NC(=O)C(C(=O)O)c2ccc(O)cc2)C(=O)N2C(C(=O)O)=C(CSc3nnnn3C)CO[C@@H]21; test: as §1; outline: as §2
[18] = substrate: CO[C@@]1(NC(=O)Cc2cccs2)C(=O)N2C(C(=O)O)=C(COC(N)=O)CS[C@@H]21; test: as §1; outline: as §2
[19] = substrate: C[C@@H](O)[C@H]1C(=O)N2C(C(=O)O)=C(SCCNC=N)C[C@H]12; test: as §1; outline: as §2
[20] = substrate: C[C@@H](O)[C@H]1C(=O)N2C(C(=O)O)=C(S[C@@H]3CN[C@H](C(=O)N(C)C)C3)[C@H](C)[C@H]12; test: as §1; outline: as §2
[21] = substrate: C[C@@H](O)[C@H]1C(=O)N2C(C(=O)O)=C(S[C@@H]3CN[C@H](C(=O)Nc4cccc(C(=O)O)c4)C3)[C@H](C)[C@H]12; test: as §1; outline: as §2
[22] = substrate: C[C@H]1[C@H](NC(=O)/C(=N\OC(C)(C)C(=O)O)c2csc(N)n2)C(=O)N1S(=O)(=O)O; test: as §1; outline: as §2
[23] = substrate: Cc1onc(-c2ccccc2)c1C(=O)N[C@@H]1C(=O)N2[C@@H]1SC(C)(C)[C@@H]2C(=O)O; test: as §1; outline: as §2
[24] = substrate: O=C(Cc1cccs1)N[C@@H]1C(=O)N2C(C(=O)[O-])=C(C[n+]3ccccc3)CS[C@H]12; test: as §1; outline: as §2

Chain of Carbapenem-hydrolyzing beta-lactamase KPC (Q9F663 whole entry): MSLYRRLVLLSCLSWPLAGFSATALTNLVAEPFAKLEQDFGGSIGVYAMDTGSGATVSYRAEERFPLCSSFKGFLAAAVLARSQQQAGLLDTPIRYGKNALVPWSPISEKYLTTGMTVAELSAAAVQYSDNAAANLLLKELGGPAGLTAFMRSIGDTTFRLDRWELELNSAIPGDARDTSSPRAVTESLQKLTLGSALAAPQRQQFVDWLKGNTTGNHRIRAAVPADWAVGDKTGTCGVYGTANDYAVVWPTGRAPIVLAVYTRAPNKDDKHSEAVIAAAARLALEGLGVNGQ

CC1(C)S[C@@H]2[C@H](NC(=O)Cc3ccccc3)C(=O)N2[C@H]1C(=O)O
Km [1]: 48 µM
kcat [1]: 31 s⁻¹

C[C@H]1[C@H](NC(=O)/C(=N\OC(C)(C)C(=O)O)c2csc(N)n2)C(=O)N1S(=O)(=O)O [AZTREONAM]
MIC [2]: > 256 µg/mL
MIC [3]: 16 µg/mL
Km [1]: > 1000 µM
kcat [1]: 35 s⁻¹

O=C(O)[C@H]1/C(=C/CO)O[C@@H]2CC(=O)N21 [CLAVULANIC ACID]
IC50 [4]: 30 µM
IC50 [5]: 10.5 µM

CCN1CCN(C(=O)N[C@@H](C(=O)N[C@@H]2C(=O)N3[C@@H]2SC(C)(C)[C@@H]3C(=O)O)c2ccccc2)C(=O)C1=O [PIPERACILLIN]
MIC [2]: 4 µg/mL (≈ 7.73 µM)
MIC [3]: 256 µg/mL
MIC [6]: 1 µg/mL (≈ 1.93 µM)
Km [1]: 175 µM
kcat [1]: 40 s⁻¹

CC1(C)S[C@@H]2[C@H](NC(=O)[C@H](N)c3ccc(O)cc3)C(=O)N2[C@H]1C(=O)O [AMOXICILLIN]
MIC [2]: > 256 µg/mL
MIC [3]: > 256 µg/mL
MIC [6]: 4 µg/mL (≈ 10.9 µM)
MIC [7]: > 256 µg/mL
MIC [8]: 16 µg/mL
MIC [9]: 4 µg/mL

O=C(Cc1cccs1)N[C@@H]1C(=O)N2C(C(=O)[O-])=C(C[n+]3ccccc3)CS[C@H]12
Km [1]: 770 µM
kcat [1]: 170 s⁻¹

CO/N=C(\C(=O)N[C@@H]1C(=O)N2C(C(=O)O)=C(COC(C)=O)CS[C@H]12)c1csc(N)n1 [CEFOTAXIME]
MIC [2]: > 32 µg/mL
MIC [3]: 0.5 µg/mL
MIC [6]: 0.12 µg/mL (≈ 0.263 µM)
Km [1]: 2200 µM
kcat [1]: 20 s⁻¹

Cc1onc(-c2ccccc2)c1C(=O)N[C@@H]1C(=O)N2[C@@H]1SC(C)(C)[C@@H]2C(=O)O
Km [1]: 110 µM
kcat [1]: 15 s⁻¹

CO[C@@]1(NC(=O)Cc2cccs2)C(=O)N2C(C(=O)O)=C(COC(N)=O)CS[C@@H]21 [CEFOXITIN]
MIC [2]: > 256 µg/mL
MIC [3]: 4 µg/mL
MIC [6]: 1 µg/mL (≈ 2.34 µM)
Km [1]: 825 µM
kcat [1]: 1 s⁻¹

CO/N=C(\C(=O)N[C@@H]1C(=O)N2C(C(=O)[O-])=C(C[N+]3(C)CCCC3)CS[C@H]12)c1csc(N)n1
MIC [2]: > 16 µg/mL
MIC [3]: 0.12 µg/mL

C[C@@H](O)[C@H]1C(=O)N2C(C(=O)O)=C(S[C@@H]3CN[C@H](C(=O)N(C)C)C3)[C@H](C)[C@H]12 [MEROPENEM]
MIC [2]: > 16 µg/mL
MIC [3]: 0.25 µg/mL
MIC [6]: 0.12 µg/mL (≈ 0.313 µM)
Km [1]: 12 µM
kcat [1]: 1 s⁻¹

CO[C@@]1(NC(=O)C(C(=O)O)c2ccc(O)cc2)C(=O)N2C(C(=O)O)=C(CSc3nnnn3C)CO[C@@H]21 (some centres undefined) [MOXALACTAM]
MIC [2]: > 256 µg/mL
MIC [3]: 0.12 µg/mL
MIC [6]: 0.12 µg/mL (≈ 0.231 µM)
Km [1]: 1700 µM
kcat [1]: 3 s⁻¹

CC1(C)S[C@@H]2[C@H](NC(=O)[C@H](N)c3ccccc3)C(=O)N2[C@H]1C(=O)O
Km [1]: 1150 µM
kcat [1]: 185 s⁻¹

CC1(C)S[C@@H]2[C@H](NC(=O)[C@H](C(=O)O)c3ccsc3)C(=O)N2[C@H]1C(=O)O [TICARCILLIN]
MIC [2]: > 256 µg/mL
MIC [3]: > 256 µg/mL
MIC [6]: 4 µg/mL (≈ 10.4 µM)
MIC [7]: > 256 µg/mL
MIC [8]: 128 µg/mL
MIC [9]: 4 µg/mL
Km [1]: 250 µM
kcat [1]: 15 s⁻¹

C[C@@H](O)[C@H]1C(=O)N2C(C(=O)O)=C(SCCNC=N)C[C@H]12 [IMIPENEM ANHYDROUS]
MIC [2]: > 16 µg/mL
MIC [7]: > 16 µg/mL
MIC [9]: 0.12 µg/mL
Km [1]: 300 µM
kcat [1]: 50 s⁻¹

C[C@]1(Cn2ccnn2)[C@H](C(=O)O)N2C(=O)C[C@H]2S1(=O)=O [TAZOBACTAM]
IC50 [4]: 6.5 µM

C[C@@H](O)[C@H]1C(=O)N2C(C(=O)O)=C(S[C@@H]3CN[C@H](C(=O)Nc4cccc(C(=O)O)c4)C3)[C@H](C)[C@H]12
MIC [2]: > 16 µg/mL
MIC [3]: 0.25 µg/mL
MIC [6]: 0.12 µg/mL (≈ 0.252 µM)
Km [1]: 10 µM
kcat [1]: 2 s⁻¹

CC(C)(O/N=C(\C(=O)N[C@@H]1C(=O)N2C(C(=O)[O-])=C(C[n+]3ccccc3)CS[C@H]12)c1csc(N)n1)C(=O)O [CEFTAZIDIME]
MIC [2]: 2 µg/mL (≈ 3.66 µM)
MIC [3]: 0.5 µg/mL
MIC [6]: 0.5 µg/mL (≈ 0.915 µM)

CO/N=C(\C(=O)N[C@@H]1C(=O)N2C(C(=O)O)=C(COC(N)=O)CS[C@H]12)c1ccco1 [CEFUROXIME]
MIC [2]: > 256 µg/mL
MIC [3]: 16 µg/mL
MIC [6]: 0.5 µg/mL (≈ 1.18 µM)
Km [1]: > 1000 µM
kcat [1]: 9 s⁻¹

CC(=O)OCC1=C(C(=O)O)N2C(=O)[C@@H](NC(=O)Cc3cccs3)[C@H]2SC1 [CEPHALOTHIN]
MIC [2]: > 256 µg/mL
MIC [3]: 128 µg/mL
MIC [6]: 2 µg/mL (≈ 5.04 µM)
Km [1]: 550 µM
kcat [1]: 250 s⁻¹

B1: Beta-lactamase (Pseudomonas fluorescens), D2WFL1 (protein)
chain: MARPSKLALSFSLLLPFLPFTSFAETWPQGDIARQKIVKLEKDFGGRIGVSAIDTGANRTFDFRADERFPLCSSFKGFLAGAVLSHSQQQEGLLEKRIDYKNRVMEPHSPISAQHSSTGMTVAQLAAAALQYSDNGATNLLLENVLGGPAGMTTFMRTLGDTTFRLDRWELELNSAIPGDDRDTSTPHAIARSLQKIALGEALQTAPRQQLVDWLIGNTTGGARIRAGVPVEWVVGDKTGTCGVYGTANDYAVIWPKTSAPIVLAIYTAKPNKEDKHSDAVIAEVTRAVLESFE
kcat/Km [10]: 500000 M⁻¹ s⁻¹
kcat/Km [11]: 660000 M⁻¹ s⁻¹
kcat/Km [12]: 60000 M⁻¹ s⁻¹
kcat/Km [13]: 160000 M⁻¹ s⁻¹
kcat/Km [14]: 210000 M⁻¹ s⁻¹
kcat/Km [15]: 9000 M⁻¹ s⁻¹
kcat/Km [16]: < 9000 M⁻¹ s⁻¹
kcat/Km [17]: 1000 M⁻¹ s⁻¹
kcat/Km [18]: 1000 M⁻¹ s⁻¹
kcat/Km [19]: 170000 M⁻¹ s⁻¹
kcat/Km [20]: 80000 M⁻¹ s⁻¹
kcat/Km [21]: 200000 M⁻¹ s⁻¹
kcat/Km [22]: < 35000 M⁻¹ s⁻¹
kcat/Km [23]: 100000 M⁻¹ s⁻¹
kcat/Km [24]: 220000 M⁻¹ s⁻¹
